Laboratory results taken from ChEMBL document CHEMBL1121634, “Heat-induced formation of alpha,beta-unsaturated nucleoside dialdehydes and their activity with adenosine deaminase” (J Med Chem, 1980).

Assays:
Adenosine deaminase [1] = target: T1, Adenosine deaminase (Bos taurus, UniProt P56658); assay: Inhibitor constant against adenosine deaminase in 0.05 M sodium phosphate buffer at pH 7.0, was determined after heating to 100 degrees celsius
T1 sequence (P56658 whole entry): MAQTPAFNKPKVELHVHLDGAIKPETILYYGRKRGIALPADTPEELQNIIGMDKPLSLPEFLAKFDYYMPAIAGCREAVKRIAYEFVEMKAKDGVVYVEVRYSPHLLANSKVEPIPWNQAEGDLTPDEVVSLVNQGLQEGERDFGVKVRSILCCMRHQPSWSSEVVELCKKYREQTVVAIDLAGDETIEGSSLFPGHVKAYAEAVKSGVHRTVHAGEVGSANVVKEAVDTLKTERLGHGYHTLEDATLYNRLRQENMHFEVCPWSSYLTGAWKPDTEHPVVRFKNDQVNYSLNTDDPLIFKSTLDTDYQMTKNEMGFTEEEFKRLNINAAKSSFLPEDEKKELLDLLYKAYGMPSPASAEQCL
How it was run: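 Dialdehyde pre-heated as an aqueous phosphate-buffer solution at 100 °C (about 1 h). Adenosine deaminase (0.25 unit) added to buffered adenosine (30–70 μM) plus dialdehyde (3-190 μM) in 0.05 M sodium phosphate, pH 7.0, 25 °C. Absorbance change at 265 nm followed. At least five substrate and two inhibitor levels used. Ki from Lineweaver–Burk plots, least-squares lines.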

Adenosine deaminase [2] = target: T1, Adenosine deaminase; assay: Inhibitory constant against adenosine deaminase in 0.05 M sodium phosphate buffer at pH 7.0, was determined before heating
Adenosine deaminase [3] = target: T1, Adenosine deaminase; assay: Inhibitory constant against adenosine deaminase in 0.05 M sodium phosphate buffer at pH 7.0 was determined before heating
Adenosine deaminase [4] = target: T1, Adenosine deaminase; assay: Inhibitor constant against adenosine deaminase in 0.05 M sodium phosphate buffer at pH 7.0 was determined after heating to 100 degrees celsius
How it was run: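 Dialdehyde heated at 100 °C in aqueous phosphate buffer before testing. Adenosine deaminase (0.25 unit) added to buffered adenosine (30–70 μM, at least five levels) with dialdehyde (3–190 μM, two levels). Rate of absorbance change at 265 nm followed at 25 °C, 0.05 M sodium phosphate, pH 7.0. Ki from Lineweaver–Burk plots fitted by Wilkinson least squares.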

Row | Ki (Adenosine deaminase [1]) [µM] | Ki (Adenosine deaminase [2]) [µM] | Ki (Adenosine deaminase [3]) [µM] | Ki (Adenosine deaminase [4]) [µM] | SMILES
1 | 5 | 520 |  |  | Nc1ncnc2c1ncn2[C@@H](C=O)O[C@@H](C=O)CO
2 |  |  | 4 |  | C=C(C=O)OC(C=O)n1cnc2c(N)ncnc21 (centres undefined)
3 |  | 310 |  | 8 | Nc1ncnc2c1ncn2[C@H](C=O)O[C@@H](C=O)CO
4 |  |  | 46 | 30 | Nc1ncnc2c1ncn2[C@@H](C=O)OCC=O
5 |  |  | 780 | 800 | Nc1ncnc2c1ncn2[C@H](C=O)OCC=O
6 |  |  |  | 21 | CC(O)[C@H](C=O)OC(C=O)n1cnc2c(N)ncnc21 (single isomer, unassigned)
7 |  |  |  | 24 | CC(O)[C@@H](C=O)OC(C=O)n1cnc2c(N)ncnc21 (single isomer, unassigned; 7)
8 |  |  | 150 | 20 | CC(O)[C@@H](C=O)OC(C=O)n1cnc2c(N)ncnc21 (single isomer, unassigned; 10)
9 |  |  | 28 | 30 | C[C@@H](C=O)O[C@@H](C=O)n1cnc2c(N)ncnc21 (stereo in doubt; 4)
10 |  |  |  | 69 | CC(O)[C@H](C=O)O[C@@H](C=O)n1cnc2c(N)ncnc21 (stereo in doubt; 8)
11 |  |  |  | 38 | CC(O)[C@H](C=O)O[C@@H](C=O)n1cnc2c(N)ncnc21 (stereo in doubt; 9)
12 |  |  | 160 | 100 | C[C@@H](C=O)O[C@@H](C=O)n1cnc2c(N)ncnc21 (stereo in doubt; 13)
